Data on 19 molecules can be found in ChEMBL document CHEMBL4610079, “Anti-inflammatory Flavanones and Flavones from Tephrosia linearis” (2020).

Common to all, as to type: functional
The subject of assay [1] is PBMC. The experiment in a line: Antiinflammatory activity in LPS-induced human PBMC cells assessed as IL-6 release at 100 uM after 24 hrs by luminex based bead assay relative to control. The gist of the method:
(§1)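 Pooled cryopreserved human PBMCs from three donors were thawed and resuspended in RPMI 1640 with 10% FBS, at 100 000 cells/well. Each test item was given at 100 μM from a 20 mM DMSO stock, with 0.5% final DMSO. It was co-incubated with 10 μg/mL LPS for 24 h at 37 °C and 5% CO2. Supernatant was read by MagPix cytokine bead array, expressed as % of LPS control, n = 1.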

The test system of assay [2] is PBMC. The assay is described as follows: Antiinflammatory activity in LPS-induced human PBMC cells assessed as IL-1beta release at 100 uM after 24 hrs by luminex based bead assay relative to control. Put shortly:
as §1

Assay [3] has as its system PBMC. The experiment in a line: Antiinflammatory activity in LPS-induced human PBMC cells assessed as GM-CSF release at 100 uM after 24 hrs by luminex based bead assay relative to control. The gist of the method:
as §1

Assay [4] deals with PBMC. The experiment in a line: Antiinflammatory activity in LPS-induced human PBMC cells assessed as IL-2 release at 100 uM after 24 hrs by luminex based bead assay relative to control. Put shortly:
as §1

Assay [5] relates to PBMC. The assay is described as follows: Antiinflammatory activity in LPS-induced human PBMC cells assessed as TNFalpha release at 100 uM after 24 hrs by luminex based bead assay relative to control. Put shortly:
as §1

On to `COc1cc(-c2cc(=O)c3ccc(O)cc3o2)ccc1O`, for which the Activity in the assay on PBMC [1] amounted to 100%; with PBMC [2] it was 109.22%; in the assay with PBMC [3], 92.58%; in the assay with PBMC [4] it was 57.64%; with PBMC [5], 3.64%.
Turning to `C=C(C)C(O)Cc1c(O)cc2oc(-c3ccc(O)cc3)cc(=O)c2c1O` (stereo not given), the Activity with PBMC [1] turned out to be 238.54%; in the assay with PBMC [2] it was 103.28%; in the assay with PBMC [3], 38.92%; in the assay with PBMC [4], 57.64%; in the assay with PBMC [5], 5.2%.
The corresponding values for `COc1cc2oc(-c3ccc(O)c(O)c3)c(O[C@@H]3O[C@@H](C)[C@H](O)[C@@H](O)[C@H]3O)c(=O)c2c(O)c1OC` are 24.94%, 148.44%, 48.79%, 17.72% and 3.83%.
In the same order, the values of `COc1cc([C@@H]2CC(=O)c3cc(OC)c(O)cc3O2)ccc1O` are 100%, 220.43%, 35.76%, 57.6% and 12.55%.
In the case of `COc1c2c(c(/C=C\C(C)(C)O)c3oc(-c4ccccc4)cc(=O)c13)OC(C)(C)C=C2`, the Activity in the assay with PBMC [1] stood at 0%; in the assay on PBMC [2], 1.18%; with PBMC [3], 8.63%; with PBMC [4], 57.6%; in the assay with PBMC [5] it was 0.17%.
Turning to `C=C(C)/C=C/c1c2c(c(O)c3c(=O)cc(-c4ccccc4)oc13)C=CC(C)(C)O2`, the Activity with PBMC [1] is listed as 622.32%; with PBMC [2], 169.84%; with PBMC [3] it was 78.39%; in the assay on PBMC [4] it was 17.72%; in the assay with PBMC [5], 1.89%.
Consider `COc1cc2c(c(O)c1CC=C(C)C)C(=O)C[C@@H](c1ccc(O)cc1)O2`, for which the Activity turned out to be 19.57% in the assay with PBMC [1]; 102.34% with PBMC [2]; 46.89% with PBMC [3]; 57.64% with PBMC [4]; 6.38% in the assay on PBMC [5].
As for `COc1cc(-c2cc(=O)c3cc(OC)c(O)cc3o2)ccc1O`, the Activity amounted to 43.11% in the assay on PBMC [1]; 170.51% in the assay with PBMC [2]; 17.39% in the assay with PBMC [3]; 17.72% with PBMC [4]; 4.03% in the assay on PBMC [5].
As to `CC(=O)OCC1(C)C=Cc2c(cc(O)c3c2O[C@H](c2ccccc2)CC3=O)O1` (stereo not given in full), the Activity is on record as 43.39% with PBMC [1]; 157.09% in the assay with PBMC [2]; 40.97% in the assay with PBMC [3]; 17.72% with PBMC [4]; 2.66% in the assay on PBMC [5].
For the molecule `C=C(C)/C=C/c1c2c(c(OC)c3c(=O)cc(-c4ccccc4)oc13)C=CC(C)(C)O2`, the Activity is 97.43% in the assay with PBMC [1]; 75.85% in the assay on PBMC [2]; 83.73% in the assay with PBMC [3]; 57.6% in the assay with PBMC [4]; 3.15% in the assay on PBMC [5].
As to `COc1c2c(c(/C=C/C(C)(C)OC)c3oc(-c4ccccc4)cc(=O)c13)OC(C)(C)C=C2`, the Activity is 10.89% in the assay on PBMC [1]; 68.27% with PBMC [2]; 17.39% in the assay with PBMC [3]; 57.6% with PBMC [4]; 0.92% in the assay on PBMC [5].
For `COc1c(O)cc2oc(-c3ccc(O)c(O)c3)c(O[C@@H]3O[C@@H](C)[C@H](O)[C@@H](O)[C@H]3O)c(=O)c2c1O`, the Activity with PBMC [1] was 0.64%; with PBMC [2], 4.81%; with PBMC [3], 8.63%; in the assay on PBMC [4], 57.6%; in the assay with PBMC [5], 0.54%.
The corresponding values for `CC(C)=CCc1c(O)cc2oc(-c3ccc(O)cc3)cc(=O)c2c1O` are 24.72%, 40.83%, 48.79%, 17.72% and 5.01%.
In the case of `C=C(C)C(O)Cc1c(OC)cc2c(c1O)C(=O)C[C@@H](c1ccc(O)cc1)O2` (stereo not given in full), the Activity stood at 25.79% with PBMC [1]; 53.77% in the assay with PBMC [2]; 32.47% with PBMC [3]; 17.72% in the assay with PBMC [4]; 4.03% in the assay on PBMC [5].
Turning to `O=c1cc(-c2ccc(O)cc2)oc2cc(O)cc(O)c12` [APIGENIN], the Activity is 48.33% with PBMC [1]; 105.17% in the assay with PBMC [2]; 32.47% in the assay with PBMC [3]; 57.6% in the assay on PBMC [4]; 4.22% with PBMC [5].
On to `CC1(C)C=Cc2c(cc(O)c3c(=O)cc(-c4ccc(O)cc4)oc23)O1` [ATALANTOFLAVONE], for which the Activity in the assay with PBMC [1] is listed as 7.23%; in the assay on PBMC [2], 48.35%; with PBMC [3], 4.87%; in the assay on PBMC [4] it was 57.64%; in the assay with PBMC [5] it was 1.12%.
Regarding `CC(C)Cc1ccc(C(C)C(=O)O)cc1` (stereo not given) [IBUPROFEN], the Activity in the assay with PBMC [1] was found to be 46.46%; in the assay with PBMC [2], 199.29%; in the assay with PBMC [3], 47.76%; in the assay with PBMC [4], 80.33%; with PBMC [5], 12.23%.
`O=c1cc(-c2ccc(O)c(O)c2)oc2cc(O)cc(O)c12` [LUTEOLIN]: the Activity stood at 0.04% in the assay with PBMC [1]; 0.67% in the assay on PBMC [2]; 8.63% with PBMC [3]; 57.6% in the assay with PBMC [4]; 0.17% with PBMC [5].
In the same order, the values of `COc1cc(O)c2c(=O)cc(-c3ccc(O)c(OC)c3)oc2c1` [VELUTIN] are 0.09%, 0.8%, 8.63%, 57.6% and 0.92%.
